Measured values taken from ChEMBL document CHEMBL4190346, “Structure-based design, synthesis, and biological evaluation of withaferin A-analogues as potent apoptotic inducers” (Eur J Med Chem, 2017).
Activity calls are given as the source filed them. The rule behind the calls is not given here.

Assays:
[1] = system: HeLa; assay: Induction of apoptosis in human HeLa cells assessed as increase in caspase-3 activity by measuring pNA release level at 12 uM incubated for 4 hrs using c-DEVD-pNA substrate by colorimetric assay; type: functional
How it was run: (§1)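 HeLa cells in DMEM with 10% FBS were exposed for 4 h (fixed 24 or 32 level for 8 h). Staurosporine for 4 h served as the positive control. Cells were lysed at 4 °C for 10 min and centrifuged, and supernatant protein was measured by Bradford. Caspase-3 activity was read colorimetrically as nmol pNA/min/mL, with treated/untreated OD ratios. Values are means ± SD of three independent experiments in triplicate.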

[2] = system: HeLa; assay: Induction of apoptosis in human HeLa cells assessed as […] by measuring pNA release level at 32 uM incubated for 8 hrs using c-DEVD-pNA substrate by colorimetric assay; type: functional, cell-based; how it was run: as §1
[3] = system: HeLa; assay: Induction of apoptosis in human HeLa cells assessed as increase in caspase-3 activity by measuring pNA release level at 32 uM incubated for 4 hrs using c-DEVD-pNA substrate by colorimetric assay; type: functional; how it was run: as §1
[4] = system: Vero; assay: Cytotoxicity against African green monkey Vero cells assessed as reduction in cell viability using compound addition to cell culture cells in lag phase of growth and incubated for 48 hrs by MTT assay; type: cell-based, Chlorocebus sabaeus; conditions: Chlorocebus sabaeus, Vero, 48 h; read-out: IC50
[5] = system: A549; assay: Cytotoxicity against human A549 cells assessed as reduction in cell viability using compound addition to cell culture cells in lag phase of growth and incubated for 48 hrs by MTT assay; type: functional, cell-based; conditions: Homo sapiens, A549, 48 h; read-out: IC50
[6] = system: HeLa; assay: Induction of apoptosis in human HeLa cells assessed increase in DNA fragmentation at 16 uM incubated for 12 hrs by ethidium bromide staining based agarose gel electrophoresis; type: functional, cell-based
How it was run: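 HeLa cells were incubated with the compounds at varying concentrations for 12 or 24 h. Controls were DMSO (solvent) and staurosporine 2 µM (positive). Adherent and floating cells were pooled, centrifuged at 500 g and washed twice in cold PBS. Genomic DNA was extracted with a kit, run on 1.8% agarose, stained with ethidium bromide and viewed under UV.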

[7] = system: HeLa; assay: Cytotoxicity against human HeLa cells assessed as reduction in cell viability using compound addition to cell culture cells in lag phase of growth and incubated for 48 hrs by MTT assay; type: functional, cell-based; conditions: Homo sapiens, HeLa, 48 h; read-out: IC50
[8] = system: MCF7; assay: Cytotoxicity against human MCF7 cells assessed as reduction in cell viability using compound addition to cell culture cells in log phase of growth and incubated for 48 hrs by MTT assay; type: functional, cell-based; conditions: Homo sapiens, MCF7, 48 h; read-out: IC50
[9] = system: HeLa; assay: Induction of apoptosis in human HeLa cells assessed as increase in caspase-3 activity by measuring pNA release level at 24 uM incubated for 4 hrs using c-DEVD-pNA substrate by colorimetric assay; type: functional; how it was run: as §1
[10] = system: Vero; assay: Cytotoxicity against African green monkey Vero cells assessed as reduction in cell viability using compound addition to cell culture cells in log phase of growth and incubated for 48 hrs by MTT assay; type: cell-based, Chlorocebus sabaeus; conditions: Chlorocebus sabaeus, Vero, 48 h; read-out: IC50
[11] = system: MCF7; assay: Cytotoxicity against human MCF7 cells assessed as reduction in cell viability using compound addition to cell culture cells in lag phase of growth and incubated for 48 hrs by MTT assay; type: functional, cell-based; conditions: Homo sapiens, MCF7, 48 h; read-out: IC50
[12] = system: A549; assay: Cytotoxicity against human A549 cells assessed as reduction in cell viability using compound addition to cell culture cells in log phase of growth and incubated for 48 hrs by MTT assay; type: functional, cell-based; conditions: Homo sapiens, A549, 48 h; read-out: IC50
[13] = system: HeLa; assay: Induction of apoptosis in human HeLa cells assessed as increase in caspase-3 activity by measuring pNA release level at 8 uM incubated for 4 hrs using c-DEVD-pNA substrate by colorimetric assay; type: functional; how it was run: as §1
[14] = system: HeLa; assay: Cytotoxicity against human HeLa cells assessed as reduction in cell viability using compound addition to cell culture cells in log phase of growth and incubated for 48 hrs by MTT assay; type: functional, cell-based; conditions: Homo sapiens, HeLa, 48 h; read-out: IC50
[15] = system: HeLa; assay: Induction of apoptosis in human HeLa cells assessed as increase in caspase-3 activity by measuring pNA release level at 16 uM incubated for 4 hrs using c-DEVD-pNA substrate by colorimetric assay; type: functional; how it was run: as §1
[16] = system: HeLa; assay: Induction of apoptosis in human HeLa cells at 10 uM incubated for 4 hrs by annexin V and propidium iodide staining based flow cytometry; type: functional, cell-based
[17] = system: HeLa; assay: Induction of apoptosis in human HeLa cells assessed increase in apoptotic nuclei formation at 8 uM incubated for 12 hrs by Hoechst 33342 staining based fluorescence microscopy; type: functional
[18] = system: HeLa; assay: Induction of cell cycle arrest in human HeLa cells assessed increase in subG1 phase accumulation at 24 uM incubated for 12 hrs by 33342 propidium iodide based flow cytometry relative to untreated control; type: functional
[19] = system: MCF7 (Homo sapiens); assay: Ratio of IC50 for cytotoxicity against human MCF7 cells incubated for 48 hrs to IC50 for cytotoxicity against human MCF7 cells incubated for 72 hrs
[20] = system: MCF7; assay: Ratio of IC50 for cytotoxicity against human MCF7 cells incubated for 48 hrs to IC50 for cytotoxicity against human MCF7 cells incubated for 72 hrs; type: functional
[21] = system: MCF7 (Homo sapiens); assay: Ratio of IC50 for cytotoxicity against human MCF7 cells incubated for 48 hrs to IC50 for cytotoxicity against human MCF7 cells incubated for 72 hrs; remark: listed apart in the source

Row | Structure (SMILES) | Activity [1] [nmol/min/mL] | Activity [2] | Activity [3] [nmol/min/mL] | IC50 [4] [µM] | IC50 [5] [µM] | Activity [6] | IC50 [7] [µM] | IC50 [8] [µM] | Activity [9] [nmol/min/mL] | IC50 [10] [µM] | IC50 [11] [µM] | IC50 [12] [µM] | Activity [13] [nmol/min/mL] | IC50 [14] [µM] | Activity [15] [nmol/min/mL] | further results
1 | CC1=C(COC(=O)C(C)(C)C)C(=O)O[C@@H]([C@@H](C)[C@H]2CC[C@H]3[C@@H]4C[C@H]5O[C@]56[C@@H](OC(=O)C(C)(C)C)C=CC(=O)[C@]6(C)[C@H]4CC[C@]23C)C1 | 0.25 | Active | 0.63 | 0.4 | 4.1 | Active | 0.9 | 1.2 | 0.54 | 0.5 | 0.6 | 4.6 | 0.26 | 2.4 | 0.28 | Activity [16]: Active; Activity [17]: 15%; fold change (FC) [18]: 4 - 6
2 | CC(=O)OCC1=C(C)C[C@H]([C@@H](C)[C@H]2CC[C@H]3[C@@H]4C[C@H]5O[C@]56[C@@H](OC(C)=O)C=CC(=O)[C@]6(C)[C@H]4CC[C@]23C)OC1=O | 0.42 |  | 0.68 |  |  | Active |  |  | 1.06 |  |  |  | 0.33 |  | 0.5 | 
3 | CC1=C(COC(=O)CBr)C(=O)O[C@@H]([C@@H](C)[C@H]2CC[C@H]3[C@@H]4C[C@H]5O[C@]56[C@@H](O)C=CC(=O)[C@]6(C)[C@H]4CC[C@]23C)C1 |  |  |  | 1.1 | 3.9 |  | 2.1 | 0.9 |  | 1.6 | 1.2 | 4.8 |  | 4.9 |  | Ratio IC50 [19]: >3; Ratio IC50 [20]: >3; Ratio IC50 [21]: >3
4 | CCCC(=O)OCC1=C(C)C[C@H]([C@@H](C)[C@H]2CC[C@H]3[C@@H]4C[C@H]5O[C@]56[C@@H](OC(=O)CCC)C=CC(=O)[C@]6(C)[C@H]4CC[C@]23C)OC1=O | 0.61 | Active | 1.7 | 1.6 | 2.8 |  | 1.9 | 1 | 0.88 | 0.7 | 1 | 1.9 | 0.15 | 1.6 | 0.93 | 
5 | CCC(=O)OCC1=C(C)C[C@H]([C@@H](C)[C@H]2CC[C@H]3[C@@H]4C[C@H]5O[C@]56[C@@H](OC(=O)CC)C=CC(=O)[C@]6(C)[C@H]4CC[C@]23C)OC1=O | 1.1 | Active | 1.7 | 1.5 | 2.6 |  | 2.1 | 1.1 | 1.6 | 0.8 | 2.4 | 4.1 | 0.58 | 1.1 | 2.3 | 
